# Screening data deposited in PubChem BioAssay by The Scripps Research Institute Molecular Screening Center.
# This is a sample that favours compounds with a hit; in the whole collection about 1.8% have one here.
# CHRM4 agonist: agonists of human muscarinic M4 receptor (CHRM4); P08173; CHO-K1 hM4/Gqi5, Fluo-8 calcium fluorescence; vehicle 0%, full acetylcholine response 100%; activation, % at 3 µM; 360,000 compounds, 0.14% hits; AID 624127;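 active means activation above the run mean over all test wells plus 3 SD, cut at about 32% in these data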;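 further: peak over basal fluorescence ratio per well then scaled between controls; 0% = DMSO wells and 100% = acetylcholine at EC100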
# M5 antag: antagonists of human muscarinic M5 receptor (CHRM5); P08912; CHO-hM5 cells, Fluo-8 calcium fluorescence, ACh EC80; inhibition, % at 3 µM; 360,000 compounds, 0.59% hits; AID 624040;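 active means inhibition above a per-plate cutoff, the mean of that plate's test compounds plus 3 SD, cut at about 27% in these data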;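 further: 0% = acetylcholine EC80 with DMSO and 100% = DMSO without agonist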
# Target sequence (P08912 whole entry, looked up): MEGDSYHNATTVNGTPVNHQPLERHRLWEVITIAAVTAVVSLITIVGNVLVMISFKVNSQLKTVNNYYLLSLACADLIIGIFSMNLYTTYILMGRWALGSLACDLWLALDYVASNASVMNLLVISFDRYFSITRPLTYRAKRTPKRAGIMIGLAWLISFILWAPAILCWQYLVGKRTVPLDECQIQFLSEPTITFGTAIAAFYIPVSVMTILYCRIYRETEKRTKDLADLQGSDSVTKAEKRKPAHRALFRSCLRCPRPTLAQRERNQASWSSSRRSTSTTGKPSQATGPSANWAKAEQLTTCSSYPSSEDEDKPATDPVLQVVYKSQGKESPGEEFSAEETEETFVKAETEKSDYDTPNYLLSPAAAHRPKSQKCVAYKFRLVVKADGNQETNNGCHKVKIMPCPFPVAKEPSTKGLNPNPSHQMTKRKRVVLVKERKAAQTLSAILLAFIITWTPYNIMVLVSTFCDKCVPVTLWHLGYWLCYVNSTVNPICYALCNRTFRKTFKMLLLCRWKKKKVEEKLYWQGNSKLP
# CHRM5 PAM: potentiates acetylcholine response at human M5 receptor. P08912. CHO-K1 hM5, Fluo-8 calcium, ACh EC20 PAM; 0% = ACh EC20, 100% = ACh EC100. activation, % at 3 µM. 360,000 compounds, 0.3% hits. AID 624038;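 active means activation above the run cutoff, the mean activation of all test compounds plus 3 SD, cut at about 18% in these data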
#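 system = human M5 receptor in CHO-K1 cells | compound = one concentration, 3 µM final (nominal) | schedule = Post-acetylcholine fluorescence recording 140 s | signal = Fluo-8 calcium dye fluorescence, kinetic read | benchmarks = low control EC20 acetylcholine (0%), high control EC100 acetylcholine (100%) | repeats = singlicate, one well per test compound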
# CHRM4 antagonist: blocks acetylcholine activation of human M4 receptor. 360,000 compounds, 0.73% hits. CHO-hM4 cells, ACh EC80, Fluo-8 calcium fluorescence. inhibition, % at 3 µM. P08173;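 active means inhibition above its plate's cutoff, the mean inhibition of sample wells plus 3 SD, cut at about 27% in these data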;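 further: 0% = acetylcholine EC80 with DMSO and 100% = DMSO without agonist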
# CHRM5 agonist: CHRM5 agonism in calcium assay; activation, % at 3 µM; 360,000 compounds, 0.19% hits; CHO-K1 hM5 cells, Fluo-8 calcium fluorescence; 0% DMSO wells, 100% maximal acetylcholine response;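 active means activation above the run's mean over test compounds plus 3 SD, cut at about 23% in these data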;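 further: signal is peak over basal fluorescence ratio across the kinetic read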
# M4 PAM: positive allosteric modulators of human muscarinic M4 receptor. P08173. CHO-K1 hM4/Gqi5, Fluo-8 calcium fluorescence, ACh EC20; 0% = ACh EC20, 100% = maximal ACh. activation, % at 3 µM. 360,000 compounds, 0.4% hits. AID 624126;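 active means activation above its plate's cutoff, the mean activation of sample wells plus 3 SD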
# * = called active by the depositor.
SMILES,CHRM4 agonist,M5 antag,CHRM5 PAM,CHRM4 antagonist,CHRM5 agonist,M4 PAM
N=C1C(c2ccccc2)=C(O)CN1CCO,4,-10,7,-8,2,17*
CCn1c(C)nc2cc(S(N)(=O)=O)ccc21,1,-9,-2,-5,0,-1
COc1ccc2nc(C)cc(NCc3ccc(F)cc3)c2c1,32*,32*,-6,27*,14,-7
CCN(CC)c1ccc(/C=C(/C#N)c2nc3ccc(C)cc3[nH]2)c(OC(C)C)c1,46*,69*,-18,56*,58*,-35
C[C@H](NC(=O)Nc1ccccc1F)C(=O)O,1,0,-2,0,2,13
CC(=O)N1c2ccc(S(=O)(=O)N3CCC(C(=O)N4CCN(c5cc(Cl)ccc5C)CC4)CC3)cc2CC1C (stereo unspecified),21,28*,-17,36*,5,-18
Cc1sc2ncnc(N3CCC(C(=O)Nc4cc(Cl)ccc4Cl)CC3)c2c1C,36*,5,-8,34*,1,56*
O=C(O)c1cccc(Nc2ccnc(Nc3cccc(C(=O)O)c3)n2)c1,1,0,2,11,0,-3
COc1ccc(S(=O)(=O)Oc2cccc(/C=N/N=C3/NC(=O)C(CC(=O)O)S3)c2)cc1 (stereo unspecified),-1,1,5,4,1,8
CC1CC(OC(=O)C(O)c2ccccc2)CC(C)(C)N1C (stereo unspecified),0,88*,-19,41*,-2,-16
O=C(c1[nH]c(C(F)(F)F)nc1-c1ccccc1)N1CCN(c2ncc(C(F)(F)F)cc2Cl)CC1,37*,13,-3,22,16,-8
Cc1ccc(NC(=O)C2CCN(S(=O)(=O)c3ccc(C(C)(C)C)cc3)CC2)cc1S(=O)(=O)N1CCOCC1,8,1,4,-1,-3,1
CC(C)c1ccc(CNc2ccc(N3CCOCC3)cc2)cc1,1,-1,4,2,-3,-5
CC(C)(CNC(=S)NCCc1ccccc1)CNC(=S)NCCc1ccccc1,18,28*,-17,26,5,-16
O=C(NCCO)C(=O)Nc1cc2c3c(c1)CC(=O)N3CCC2,-1,1,8,1,-4,14*
CC(=O)Nc1ccc(-c2noc(-c3csc([C@@H]4C[C@H](O)[C@@H](CO)O4)n3)n2)cc1,3,4,-2,2,1,-6
CCCC(O)(CCN1CCOCC1)c1ccc(Br)cc1 (stereo unspecified),0,19,-18,44*,-7,-27
O=C(Nc1ccc2c(c1)OCCO2)c1ccccc1,21,16,-10,29*,1,-14
CCOc1ccc(S(=O)(=O)Nc2ccc(C(=O)N3CC(C)OC(C)C3)cc2)cc1 (stereo unspecified),16,9,-7,12,30*,-7
CC(=O)N(c1ccc(C)cc1)S(=O)(=O)c1ccc(Cl)cc1,0,-22,3,-7,-9,2
CCC(O)CNC(=O)NC(=C(Cl)Cl)c1ccc(C)c(F)c1 (stereo unspecified),0,5,22*,-10,0,9
COc1ccccc1Cc1noc(COc2cccc(C)c2C)n1,-2,-6,6,5,1,34*
C=CCSc1nc(C)cc(C(=O)OCC)c1C#N,-2,6,4,-6,-1,-23
COC(=O)c1ccc(/C=C/C(=O)OCC(=O)NCc2cccs2)cc1,2,-3,-5,-23,-2,6
O=C(NC(Cc1c[nH]c2ccccc12)C(=O)N/N=C/c1ccc(Cl)cc1)c1cccs1 (stereo unspecified),13,27*,-15,8,-2,-12
SMILES,CHRM4 agonist,M5 antag,CHRM5 PAM,CHRM4 antagonist,CHRM5 agonist,M4 PAM
CCOC(=O)N1CCN(C(=O)c2[nH]c(C(F)(F)F)nc2-c2ccccc2)CC1,3,9,1,3,5,14
O=C(NCc1cccnc1)c1cccc(S(=O)(=O)N2CCCC2)c1,0,15,-3,5,-3,-1
Oc1ccc(C=NCCc2ccccc2)cc1,2,4,-1,0,-1,1
O=C(Nc1cccnc1Cl)C1CCCN(c2ncnc3c2nc2n3CCCCC2)C1 (stereo unspecified),3,-15,4,-35,-5,18*
COc1cc2c(cc1NC(=O)CN1CCN(S(=O)(=O)c3ccc(C)cc3)CC1)oc1ccccc12,1,9,-1,-8,-1,22*
Cc1ccc(C2(SCC(N)C(=O)O)c3ccccc3-c3ccccc32)cc1 (stereo unspecified),-1,6,0,-13,1,1
COC(=O)c1ccc(-c2nc(O)c3cnccn23)cc1,34*,8,-1,-3,-4,3
Cc1ccc(SCc2[nH]nc3c2C2(CCSCC2)C(C#N)=C(N)O3)cc1,4,-5,4,3,3,-1
Cc1cc(C)c(OCC(=O)Nc2cccc(NC(=O)c3ccco3)c2)c(Br)c1,15,18,-19,13,-1,-9
O=C(/C=C/c1ccco1)OCC1CCCN2CCCCC12 (stereo unspecified),1,11,-7,0,-9,-9
O=C1C=CC(=O)N1CCNc1ncc(C(F)(F)F)cc1Cl,5,-7,5,28*,-2,-8
Cc1cccnc1C(NC(=O)C1CCN(Cc2ccccc2)CC1)c1ccc(F)cc1 (stereo unspecified),2,2,-16,-1,-3,1
COc1ccc(N2C(=O)CSC2c2cccc(OC)c2OC)cc1 (stereo unspecified),1,4,-13,16,-7,-10
CC(C)(C)S(=O)N1Cc2cc(C(=O)NCc3ccc4c(c3)OCO4)nc(-c3cccc(-c4cc5ccccc5o4)c3)c2[C@@H]1CCO (stereo partly specified),3,2,-2,12,-1,2
Cc1cc(=O)oc2cc(OCC(=O)N3CC[C@@]4(O)CCCC[C@H]4C3)c(Cl)cc12,3,3,-4,1,2,-4
CCCOc1ccc2c(c1)C(=NN=C(N)N)c1cc(OCCC)ccc1-2,4,11,2,-7,2,28*
CCOC(=O)c1sc(NC(=O)CC)c(C#N)c1C,-1,-4,8,0,1,2
